Laboratory results from ChEMBL document CHEMBL2021883, “Amino acid, dipeptide and pseudodipeptide conjugates of ring-substituted 8-aminoquinolines: synthesis and evaluation of anti-infective, β-haematin inhibition and cytotoxic activities” (Eur J Med Chem, 2012).
Values after ≈ are worked out from the molar mass of the structure shown. Active and inactive are the calls of the source. Unless noted, no cut-off for these calls is given here.

Assays:
Plasmodium falciparum [1] = assay: Antimalarial activity against chloroquine-resistant Plasmodium falciparum W2 assessed as plasmodial LDH activity; format: functional, organism-based; conditions: Plasmodium falciparum, W2; read-out: IC50
[2] = test system: Mycobacterium intracellulare; assay: Antimicrobial activity against Mycobacterium intracellulare ATCC 23068 by Franzblau method; format: functional, organism-based
Plasmodium berghei [3] = assay: Antimalarial activity against Plasmodium berghei blood-schizont in mouse malaria model assessed as elimination of parasitemia at 50 mg/kg, po for 4 days for 4 days measured after 7 days; format: functional, organism-based; set-up: dose 50 mg/kg
Procedure, shortened: (§1)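 P. berghei-infected mice, 6 per group, received compound orally once daily for 4 days at 10, 25, 50 or 100 mg/kg/day. "Active" meant all treated animals were parasitaemia-negative up to D+7. "Curative" meant complete parasite elimination with survival to D+60. Outcomes were recorded as cured/total.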

Plasmodium berghei [4] = assay: Antimalarial activity against Plasmodium berghei blood-schizont in mouse malaria model assessed as disease curative activity at 100 mg/kg, po after 60 days; format: functional; procedure, shortened: as §1
Cryptococcus neoformans = assay: Antifungal activity against Cryptococcus neoformans; format: functional, organism-based
Procedure, shortened: (§2)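 Yeasts and A. fumigatus were tested by broth microdilution following the NCCLS antifungal standards. The highest test concentration was 20.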

Plasmodium berghei [5] = assay: Antimalarial activity against Plasmodium berghei blood-schizont in mouse malaria model assessed as elimination of parasitemia at 10 mg/kg, po for 4 days for 4 days measured after 7 days; format: functional, organism-based; set-up: dose 10 mg/kg; procedure, shortened: as §1
Candida albicans [6] = assay: Fungicidal activity against Candida albicans at 20 ug/ml; format: functional, organism-based
Procedure, shortened: (§3)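 Broth dilution antifungal testing followed the NCCLS reference method for yeasts, with 20 as the highest test concentration. MIC was the lowest concentration with no detectable growth. MFC was the lowest concentration killing the organism.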

[7] = Inhibition of beta-hematin formation; format: functional
Staphylococcus aureus [8] = assay: Antimicrobial activity against Staphylococcus aureus ATCC 29213 by CLSI method; format: functional, organism-based
Candida albicans [9] = assay: Antifungal activity against Candida albicans at 20 ug/ml; format: functional, organism-based; procedure, shortened: as §3
Vero = assay: Cytotoxicity against african green monkey Vero cells upto 23.8 […] by neutral dye assay; format: cell-based, Chlorocebus sabaeus
Procedure, shortened: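 Vero monkey kidney cells were exposed to compound up to a highest concentration of 23.8, with viability read by neutral red uptake.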

Plasmodium berghei [10] = assay: Antimalarial activity against Plasmodium berghei blood-schizont in mouse malaria model assessed as elimination of parasitemia at 25 mg/kg, po for 4 days for 4 days measured after 7 days; format: functional, organism-based; set-up: dose 25 mg/kg; procedure, shortened: as §1
Aspergillus fumigatus = assay: Antifungal activity against Aspergillus fumigatus; format: functional, organism-based; procedure, shortened: as §2
[11] = Selectivity index, ratio of IC50 for african green monkey Vero cells to IC50 for chloroquine-sensitive Plasmodium falciparum D6; format: toxicity, cell-based; conditions: Vero cells versus Plasmodium falciparum D6, read-out: Ratio IC50
[12] = Selectivity index, ratio of IC50 for african green monkey Vero cells to IC50 for chloroquine-resistant Plasmodium falciparum W2; format: toxicity, cell-based; conditions: Vero cells versus Plasmodium falciparum W2, read-out: Ratio IC50
Escherichia coli = assay: Antimicrobial activity against Escherichia coli ATCC 35218 by CLSI method; format: functional, organism-based
Pseudomonas aeruginosa = assay: Antimicrobial activity against Pseudomonas aeruginosa ATCC 27853 by CLSI method; format: functional, organism-based
Procedure, shortened: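 Antibacterial testing used CLSI/NCCLS broth dilution for aerobically growing bacteria, with 20 as the highest test concentration.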

Staphylococcus aureus [13] = assay: Antimicrobial activity against methicillin-resistant Staphylococcus aureus ATCC 43300 by CLSI method; format: functional, organism-based
Plasmodium falciparum [14] = assay: Antimalarial activity against chloroquine-sensitive Plasmodium falciparum D6 assessed as plasmodial LDH activity; format: functional, organism-based; conditions: Plasmodium falciparum, D6; read-out: IC50
Leishmania donovani = assay: Antileishmanial activity against Leishmania donovani promastigote by Alamar Blue assay; format: functional, organism-based
Pichia kudriavzevii [15] = assay: Antifungal activity against Candida krusei at 20 ug/ml; format: functional, organism-based; procedure, shortened: as §3
Pichia kudriavzevii [16] = assay: Fungicidal activity against Candida krusei at 20 ug/ml; format: functional, organism-based; procedure, shortened: as §3
Nakaseomyces glabratus = assay: Antifungal activity against Candida glabrata; format: functional, organism-based; procedure, shortened: as §2
Plasmodium berghei [17] = assay: Antimalarial activity against Plasmodium berghei blood-schizont in mouse malaria model assessed as elimination of parasitemia at 100 mg/kg, po for 4 days for 4 days measured after 7 days; format: functional, organism-based; set-up: dose 100 mg/kg; procedure, shortened: as §1
Plasmodium berghei [18] = assay: Antimalarial activity against Plasmodium berghei blood-schizont in mouse malaria model assessed as elimination of parasitemia at 100 mg/kg, po for 4 days for 4 days measured after 4 days; format: functional, organism-based; set-up: dose 100 mg/kg

SMILES: COc1cc(NC(C)CCCNC(=O)[C@H](CCCCN)NC(=O)[C@@H](N)CCCCN)c2ncccc2c1 (some centres undefined)
- IC50 (Plasmodium falciparum [1]): 2.8 µg/mL (≈ 5.43 µM)
- Activity [2]: inactive
- Activity (Plasmodium berghei [3]): Active
- Activity (Plasmodium berghei [4]): 100%
- IC50 (Cryptococcus neoformans): 7 µg/mL (≈ 13.6 µM)
- MFC (Cryptococcus neoformans): 20 µg/mL (≈ 38.8 µM)
- MIC (Cryptococcus neoformans): 10 µg/mL (≈ 19.4 µM)
- Activity (Plasmodium berghei [5]): Active
- Activity (Candida albicans [6]): inactive
- IC50 [7]: 618 µM
- Activity (Staphylococcus aureus [8]): inactive
- Activity (Candida albicans [9]): inactive
- IC50 (Vero): Non-toxic
- Activity (Plasmodium berghei [10]): Active
- Activity (Aspergillus fumigatus): inactive
- selectivity ratio [11]: > 11.9
- selectivity ratio [12]: > 8.5
- Activity (Escherichia coli): inactive
- Activity (Pseudomonas aeruginosa): inactive
- Activity (Staphylococcus aureus [13]): inactive
- IC50 (Plasmodium falciparum [14]): 2 µg/mL (≈ 3.88 µM)
- IC50 (Leishmania donovani): Not Active
- IC90 (Leishmania donovani): inactive

SMILES: COc1cc(NC(C)CCCNC(=O)C[C@@H](NC(=O)[C@H](N)CCCN)C(=O)O)c2nc(C(C)(C)C)ccc2c1 (some centres undefined)
- IC50 (Plasmodium falciparum [1]): 3.4 µg/mL (≈ 6.24 µM)
- Activity [2]: inactive
- IC50 (Cryptococcus neoformans): 4.86 µg/mL (≈ 8.92 µM)
- MFC (Cryptococcus neoformans): 10 µg/mL (≈ 18.4 µM)
- MIC (Cryptococcus neoformans): 10 µg/mL (≈ 18.4 µM)
- Activity (Candida albicans [6]): inactive
- IC50 [7]: > 1000 µM
- Activity (Staphylococcus aureus [8]): inactive
- Activity (Candida albicans [9]): inactive
- IC50 (Vero): Non-toxic
- Activity (Pichia kudriavzevii [15]): inactive
- Activity (Aspergillus fumigatus): inactive
- selectivity ratio [11]: > 9.5
- selectivity ratio [12]: > 7
- Activity (Pichia kudriavzevii [16]): inactive
- Activity (Escherichia coli): inactive
- Activity (Pseudomonas aeruginosa): inactive
- Activity (Staphylococcus aureus [13]): inactive
- IC50 (Nakaseomyces glabratus): 13.7 µg/mL (≈ 25.1 µM)
- MFC (Nakaseomyces glabratus): 20 µg/mL (≈ 36.7 µM)
- MIC (Nakaseomyces glabratus): 20 µg/mL (≈ 36.7 µM)
- IC50 (Plasmodium falciparum [14]): 2.5 µg/mL (≈ 4.59 µM)
- IC50 (Leishmania donovani): Not Active
- IC90 (Leishmania donovani): inactive

SMILES: COc1cc(NC(C)CCCNC(=O)[C@H](CCCN)NC(=O)[C@@H](N)CCCN)c2nc(C(C)(C)C)ccc2c1 (some centres undefined)
- IC50 (Plasmodium falciparum [1]): 2 µg/mL (≈ 3.68 µM)
- Activity [2]: inactive
- IC50 (Cryptococcus neoformans): 3.5 µg/mL (≈ 6.44 µM)
- MFC (Cryptococcus neoformans): 5 µg/mL (≈ 9.2 µM)
- MIC (Cryptococcus neoformans): 5 µg/mL (≈ 9.2 µM)
- Activity (Candida albicans [6]): inactive
- IC50 [7]: 85 µM
- Activity (Staphylococcus aureus [8]): inactive
- Activity (Candida albicans [9]): inactive
- IC50 (Vero): Non-toxic
- Activity (Aspergillus fumigatus): inactive
- selectivity ratio [11]: > 9.5
- selectivity ratio [12]: > 11.9
- Activity (Escherichia coli): inactive
- Activity (Pseudomonas aeruginosa): inactive
- Activity (Plasmodium berghei [17]): inactive
- Activity (Staphylococcus aureus [13]): inactive
- Activity (Plasmodium berghei [18]): inactive
- IC50 (Plasmodium falciparum [14]): 2.5 µg/mL (≈ 4.6 µM)
- IC90 (Leishmania donovani): inactive
- IC50 (Leishmania donovani; Leishmania donovani, read-out: IC50): 20 µg/mL (≈ 36.8 µM)

SMILES: COc1cc(NC(C)CCCNC(=O)[C@@H](CCCCN)NC(=O)[C@H](N)CCCCN)c2nc(C(C)(C)C)ccc2c1 (some centres undefined)
- IC50 (Plasmodium falciparum [1]): 2.8 µg/mL (≈ 4.9 µM)
- Activity [2]: inactive
- IC50 (Cryptococcus neoformans): 6.5 µg/mL (≈ 11.4 µM)
- MFC (Cryptococcus neoformans): 10 µg/mL (≈ 17.5 µM)
- MIC (Cryptococcus neoformans): 10 µg/mL (≈ 17.5 µM)
- Activity (Candida albicans [6]): inactive
- IC50 [7]: > 1000 µM
- Activity (Staphylococcus aureus [8]): inactive
- Activity (Candida albicans [9]): inactive
- IC50 (Vero): Non-toxic
- Activity (Aspergillus fumigatus): inactive
- selectivity ratio [11]: > 5
- selectivity ratio [12]: > 8.5
- Activity (Escherichia coli): inactive
- Activity (Pseudomonas aeruginosa): inactive
- Activity (Plasmodium berghei [17]): inactive
- Activity (Staphylococcus aureus [13]): inactive
- Activity (Plasmodium berghei [18]): inactive
- IC50 (Plasmodium falciparum [14]): 4.76 µg/mL (≈ 8.32 µM)
- IC50 (Leishmania donovani): Not Active
- IC90 (Leishmania donovani): inactive
